Results: article PMC9519467 (Bioactive Materials, 2022)

Assays:
[1] = test system: 4T1 tumor-bearing mice; experiment: In vivo biodistribution after tail vein injection; design: species or system BALB/c mice; settings: 1–24 h
Outline: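 Female BALB/c mice (4–6 weeks, 18–20 g) received 5 × 10^5 4T1 cells subcutaneously in the right flank and were grouped once tumors reached about 100 mm3. Test compound (100 μL, 2.845 mg/mL in PBS) was injected into the tail vein; free P18 in 10% DMSO/PBS served as comparator. P18 fluorescence was imaged by IVIS under isoflurane at 1, 3, 6, 9, 12 and 24 h. Mean tumor-site intensity was computed, and excised organs and tumor were imaged at 24 h.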

[2] = test system: 4T1 tumor-bearing mice; experiment: Tumor retention after intratumoral injection; type: in vivo, BALB/c mice; settings: observed 6–120 h
Outline: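 4T1 flank tumors were raised in female BALB/c mice, and test compound or free P18 solution (10 μL) was injected into the tumor. Fluorescence was imaged by IVIS under isoflurane at 6, 12, 24, 48, 72, 96 and 120 h, and tumor intensity was quantified. In a separate pair of groups, the MMP-2 inhibitor Ilomastat (8 mg/kg) was injected into the tumor 15 min before the test compound, compared with no inhibitor. Tumor fluorescence was imaged at serial time points.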

[3] = test system: 4T1 tumor-bearing mice; experiment: In vivo photothermal effect; design: species or system BALB/c mice; settings: 6 h after tail vein injection, 660 nm, 0.5 W/cm^2, 6 min
Outline: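 The 4T1 model was female BALB/c mice with subcutaneous flank tumors, in two groups. One group got test compound i.v. (100 μL, 2.845 mg/mL in PBS); the comparator group got free P18 solution (100 μL) under the same conditions. Infrared thermal camera images and tumor temperature curves were recorded during irradiation.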

fluorescence signal at the tumor site [1]: barely detectable
course of tumor fluorescence intensity post i.t. injection [2]: decreased gradually until 120 h
Substance: Purpurin 18 [P18]
temperature of the tumor under laser irradiation [3]: 41 °C
